Source: ChEMBL document CHEMBL4038284, “Synthesis of novel quinoline-based 4,5-dihydro-1H-pyrazoles as potential anticancer, antifungal, antibacterial and antiprotozoal agents” (Eur J Med Chem, 2017)
≈ marks a conversion by molar mass, not a printed value.

Key:
[1] = system: Leishmania panamensis; test: Antileshmanial activity against EpiR/GFP fused Leishmania panamensis MHOM/CO/87/UA140 intracellular amastigotes infected in human […] cells after 72 hrs by flow cytometric method; type: functional, cell-based; settings: MHOM/CO/87/UA140, 72 h
Method in brief: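 PMA-treated U-937 cells (3 × 10^5 cells/mL) infected with stationary-phase GFP L. panamensis promastigotes (15:1), 3 h at 34 °C, then washed. After 24 h, compounds added at 50, 12.5, 3.125 and 0.78 µg/mL for 72 h at 37 °C. EC50 by Probit; triplicate, two experiments.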

[2] = system: Klebsiella pneumoniae; test: Antibacterial activity against ESBL positive Klebsiella pneumoniae ATCC 700603 after 24 hrs by resazurin dye based microdilution assay; type: functional; settings: Klebsiella pneumoniae, 700603, 24 h
Method in brief: (§1)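 MIC taken as the lowest concentration giving visible inhibition and/or by resazurin (1 mg/mL). Gentamicin was the control. Run in duplicate, repeated at least three times.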

[3] = system: Cryptococcus neoformans; test: Growth inhibition of Cryptococcus neoformans ATCC 32264 at 7.8 ug/ml incubated for 48 hrs under dark condition by broth microdilution method relative to control; type: functional; settings: ATCC 32264, 48 h, read-out: GI
Method in brief: (§2)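 CLSI M27-A3 broth microdilution in RPMI-1640, DMSO ≤1%. Inoculum 1-5 × 10^3 CFU/mL. Incubated 48 h at 30 °C, dark. % inhibition = 100 − (OD405 test − sterility control)/(OD405 growth control − sterility control), with growth and sterility control wells. Triplicate.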

[4] = system: Candida albicans; test: Growth inhibition of Candida albicans ATCC 10231 at 250 ug/ml incubated for 48 hrs under dark condition by broth microdilution method relative to control; type: functional; settings: ATCC 10231, 48 h, read-out: GI; method in brief: as §2
[5] = system: Candida albicans; test: Growth inhibition of Candida albicans ATCC 10231 at 31.25 ug/ml incubated for 48 hrs under dark condition by broth microdilution method relative to control; type: functional; settings: ATCC 10231, 48 h, read-out: GI; method in brief: as §2
[6] = system: Cryptococcus neoformans; test: Growth inhibition of Cryptococcus neoformans ATCC 32264 at 250 ug/ml incubated for 48 hrs under dark condition by broth microdilution method relative to control; type: functional; settings: ATCC 32264, 48 h, read-out: GI; method in brief: as §2
[7] = system: Neisseria gonorrhoeae; test: Antibacterial activity against beta lactamase positive Neisseria gonorrhoeae ATCC 31426 by oxidase test; type: functional
Method in brief: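 Agar dilution MIC on GC agar with 1% isovitalex containing increasing compound concentrations. Plates inoculated with about 1×10^4 CFU (5 µL). MIC is the lowest concentration that inhibited growth, with growth confirmed by oxidase test. Run in duplicate, repeated at least three times.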

[8] = system: Pseudomonas aeruginosa; test: Antibacterial activity against Pseudomonas aeruginosa ATCC 27853 after 24 hrs by resazurin dye based microdilution assay; type: functional; settings: ATCC 27853, 24 h; method in brief: as §1
[9] = system: Candida albicans; test: Growth inhibition of Candida albicans ATCC 10231 at 7.8 ug/ml incubated for 48 hrs under dark condition by broth microdilution method relative to control; type: functional; settings: ATCC 10231, 48 h, read-out: GI; method in brief: as §2
[10] = system: Staphylococcus aureus; test: Antibacterial activity against methicillin-resistant Staphylococcus aureus ATCC 43300 after 24 hrs by resazurin dye based microdilution assay; type: functional; settings: ATCC 43300, 24 h
Method in brief: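 Broth microdilution in Mueller Hinton broth, inoculum 5 × 10^5 – 8 × 10^5. Compound stocks diluted in MHB with 5% DMSO and 0.1% Tween 80. Incubation 24 h at 35-37 °C. MIC is the lowest concentration with visible growth inhibition and/or by resazurin (1 mg/mL) read-out. Gentamicin as control. Run in duplicate, replicated at least three times.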

[11] = system: Candida albicans; test: Growth inhibition of Candida albicans ATCC 10231 at 62.5 ug/ml incubated for 48 hrs under dark condition by broth microdilution method relative to control; type: functional; settings: ATCC 10231, 48 h, read-out: GI; method in brief: as §2
[12] = system: Candida albicans; test: Growth inhibition of Candida albicans ATCC 10231 at 15.62 ug/ml incubated for 48 hrs under dark condition by broth microdilution method relative to control; type: functional; settings: ATCC 10231, 48 h, read-out: GI; method in brief: as §2
[13] = system: Candida albicans; test: Growth inhibition of Candida albicans ATCC 10231 at 125 ug/ml incubated for 48 hrs under dark condition by broth microdilution method relative to control; type: functional; settings: ATCC 10231, 48 h, read-out: GI; method in brief: as §2
[14] = system: Candida albicans; test: Growth inhibition of Candida albicans ATCC 10231 at 3.4 ug/ml incubated for 48 hrs under dark condition by broth microdilution method relative to control; type: functional; settings: ATCC 10231, 48 h, read-out: GI
[15] = system: Cryptococcus neoformans; test: Growth inhibition of Cryptococcus neoformans ATCC 32264 at 62.5 ug/ml incubated for 48 hrs under dark condition by broth microdilution method relative to control; type: functional; settings: ATCC 32264, 48 h, read-out: GI; method in brief: as §2
[16] = system: Cryptococcus neoformans; test: Growth inhibition of Cryptococcus neoformans ATCC 32264 at 125 ug/ml incubated for 48 hrs under dark condition by broth microdilution method relative to control; type: functional; settings: ATCC 32264, 48 h, read-out: GI; method in brief: as §2
[17] = system: Candida albicans; test: Antifungal activity against Candida albicans ATCC 10231 incubated for 48 hrs under dark condition by broth microdilution method; type: functional; settings: ATCC 10231, 48 h
Method in brief: (§3)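 CLSI M27-A3 broth microdilution in RPMI-1640, DMSO ≤1%, compounds at 250-0.98 µg/mL final. Inoculum 1-5 × 10^3 CFU/mL. Incubated 48 h at 30 °C in a moist dark chamber, read at OD405. MIC80 and MIC50 taken from % inhibition dose-response curves (mean ± SEM, triplicate). Amphotericin B was the positive control.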

[18] = system: Escherichia coli; test: Antibacterial activity against Escherichia coli ATCC 25922 after 24 hrs by resazurin dye based microdilution assay; type: functional; settings: ATCC 25922, 24 h; method in brief: as §1
[19] = system: Cryptococcus neoformans; test: Growth inhibition of Cryptococcus neoformans ATCC 32264 at 3.4 ug/ml incubated for 48 hrs under dark condition by broth microdilution method relative to control; type: functional; settings: ATCC 32264, 48 h, read-out: GI
[20] = system: Cryptococcus neoformans; test: Growth inhibition of Cryptococcus neoformans ATCC 32264 at 15.62 ug/ml incubated for 48 hrs under dark condition by broth microdilution method relative to control; type: functional; settings: ATCC 32264, 48 h, read-out: GI; method in brief: as §2
[21] = system: Staphylococcus aureus; test: Antibacterial activity against methicillin-sensitive Staphylococcus aureus ATCC 25923 after 24 hrs by resazurin dye based microdilution assay; type: functional; settings: ATCC 25923, 24 h; method in brief: as §1
[22] = system: U-937; test: Cytotoxicity against human U937 cells after 72 hrs by MTT assay; type: cell-based; settings: u-937, 72 h
Method in brief: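 Exponentially growing U-937 at 1 × 10^5 cells/mL in RPMI-1640 with 10% FBS were exposed to 200, 50, 12.5 and 3.125 µg/mL for 72 h at 37 °C, 5% CO2. MTT for 3 h, stopped with isopropanol/SDS, formazan read at 570 nm, blank-corrected. LC50 by Probit from % viability against untreated cells. Triplicate, at least two independent experiments.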

[23] = system: Plasmodium falciparum; test: Antiplasmodial activity against chloroquine-sensitive Plasmodium falciparum 3D7 assessed as reduction in parasitic LDH activity after 48 hrs by Malstat reagent based […] method; type: functional; settings: 3D7, 48 h
Method in brief: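 Unsynchronized P. falciparum 3D7 at 0.5% parasitemia and 1% hematocrit in RPMI with 3% Albumax II. Exposed to 100, 25, 6.25 and 1.56 µg/mL for 48 h at 37 °C under 90% N2/5% CO2/5% O2. After three freeze-thaw cycles, LDH measured with Malstat and NBT/PES, 1 h in the dark, read at 650 nm. IC50 by Probit; triplicate, ≥2 experiments.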

[24] = system: Staphylococcus aureus; test: Antibacterial activity against vancomycin-intermediate Staphylococcus aureus after 24 hrs by resazurin dye based microdilution assay; type: functional; method in brief: as §1
[25] = system: Klebsiella pneumoniae; test: Antibacterial activity against carbapenemase positive Klebsiella pneumoniae BAA 1705 after 24 hrs by resazurin dye based microdilution assay; type: functional; settings: BAA 1705, 24 h; method in brief: as §1
[26] = system: Trypanosoma cruzi; test: Antitrypanosomal activity against Trypanosoma cruzi Tulahuen intracellular amastigote harboring LacZ infected in human U937 cells after 72 hrs by CPRG/Nonidet reagent based spectrophotometric method; type: functional, cell-based; settings: U-937, 72 h
Method in brief: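 U-937 cells at 2.5 × 10^5 cells/mL in RPMI-1640 with 10% serum and 0.1 µg/mL PMA were infected with β-galactosidase-transfected Tulahuen epimastigotes at 5 parasites per cell. Infected cells were exposed to 50, 12.5, 3.125 and 0.78 µg/mL for 72 h. CPRG (100 uM) and 0.1% Nonidet P-40 were added for 3 h, read at 570 nm. EC50 by Probit. Triplicate, at least two experiments; benznidazole as reference.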

[27] = system: Cryptococcus neoformans; test: Growth inhibition of Cryptococcus neoformans ATCC 32264 at 31.25 ug/ml incubated for 48 hrs under dark condition by broth microdilution method relative to control; type: functional; settings: ATCC 32264, 48 h, read-out: GI; method in brief: as §2
[28] = system: Cryptococcus neoformans; test: Antifungal activity against Cryptococcus neoformans ATCC 32264 incubated for 48 hrs under dark condition by broth microdilution method; type: functional; settings: ATCC 32264, 48 h; method in brief: as §3

| SMILES | EC50 [1] [µg/mL] | MIC [2] [µg/mL] | inhibition of growth at 7.8 µg/mL [3] [%] | inhibition of growth at 250 µg/mL [4] [%] | inhibition of growth at 31.25 µg/mL [5] [%] | inhibition of growth at 250 µg/mL [6] [%] | MIC [7] [µg/mL] | MIC [8] [µg/mL] | inhibition of growth at 7.8 µg/mL [9] [%] | MIC [10] [µg/mL] | inhibition of growth at 62.5 µg/mL [11] [%] | inhibition of growth at 15.62 µg/mL [12] [%] | inhibition of growth at 125 µg/mL [13] [%] | inhibition of growth at 3.4 µg/mL [14] [%] | inhibition of growth at 62.5 µg/mL [15] [%] | inhibition of growth at 125 µg/mL [16] [%] | MIC50 [17] [µg/mL] | MIC80 [17] [µg/mL] | MIC [18] [µg/mL] | inhibition of growth at 3.4 µg/mL [19] [%] | further results |
| --- | --- | --- | --- | --- | --- | --- | --- | --- | --- | --- | --- | --- | --- | --- | --- | --- | --- | --- | --- | --- | --- |
| O=CN1N=C(c2ccc(Br)cc2)CC1c1cccc(Nc2ccnc3cc(Cl)ccc23)c1 (stereo not given) | 2.41 (≈ 4.76 µM) | > 1000 | 39.1 | 58.7 | 19.2 | 100 | > 1000 | > 1000 | 8.36 | > 1000 | 25.3 | 13 | 31.4 | 5.76 | 53.5 | 60.9 | 250 (≈ 494 µM) | ≥ 250 | > 1000 | 24.2 | inhibition of growth at 15.62 µg/mL [20]: 44.2%; MIC [21]: > 1000 µg/mL; LC50 [22]: 0.6 µg/mL (≈ 1.19 µM); EC50 [23]: 15.7 µg/mL (≈ 31 µM); MIC [24]: > 1000 µg/mL; MIC [25]: > 1000 µg/mL; EC50 [26]: 1.24 µg/mL (≈ 2.45 µM); inhibition of growth at 31.25 µg/mL [27]: 44.5%; MIC50 [28]: 62.5 µg/mL (≈ 124 µM); MIC80 [28]: 250 µg/mL (≈ 494 µM) |
| CC(=O)N1N=C(c2ccccc2)CC1c1cccc(Nc2ccnc3cc(Cl)ccc23)c1 (stereo not given) | 3.67 (≈ 8.32 µM) | > 1000 | 8.77 | 53.3 | 21.2 | 69.2 | > 1000 | > 1000 | 10.5 | > 1000 | 23.1 | 19.8 | 27.5 | 5.28 | 12.8 | 41.9 | 250 (≈ 567 µM) | ≥ 250 | > 1000 | 0 | inhibition of growth at 15.62 µg/mL [20]: 12.2%; MIC [21]: > 1000 µg/mL; LC50 [22]: 5.8 µg/mL (≈ 13.2 µM); EC50 [23]: 12.7 µg/mL (≈ 28.7 µM); MIC [24]: > 1000 µg/mL; MIC [25]: > 1000 µg/mL; EC50 [26]: 4.26 µg/mL (≈ 9.66 µM); inhibition of growth at 31.25 µg/mL [27]: 12.3%; MIC50 [28]: 250 µg/mL (≈ 567 µM); MIC80 [28]: ≥ 250 µg/mL |
| Cc1ccc(C2=NN(c3cc(Cl)cc(Cl)c3)C(c3cccc(Nc4ccnc5cc(Cl)ccc45)c3)C2)cc1 (stereo not given) | 18.1 (≈ 32.5 µM) | > 1000 | 1.15 | 17.9 | 0 | 40.9 | > 1000 | > 1000 | 0 | > 1000 | 0 | 0 | 3.88 | 0 | 8.02 | 15.3 | ≥ 250 | ≥ 250 | > 1000 | 0 | inhibition of growth at 15.62 µg/mL [20]: 1.85%; MIC [21]: > 1000 µg/mL; LC50 [22]: > 200 µg/mL; EC50 [23]: 65.2 µg/mL (≈ 117 µM); MIC [24]: > 1000 µg/mL; MIC [25]: > 1000 µg/mL; EC50 [26]: 49.2 µg/mL (≈ 88.3 µM); inhibition of growth at 31.25 µg/mL [27]: 6.71%; MIC50 [28]: ≥ 250 µg/mL; MIC80 [28]: ≥ 250 µg/mL |
